Among the data in ChEMBL document CHEMBL2163252, “Azapeptide analogues of the growth hormone releasing peptide 6 as cluster of differentiation 36 receptor ligands with reduced affinity for the growth hormone secretagogue receptor 1a” (J Med Chem, 2012) are Activity and IC50 values, retold here.

Test [1] is described as follows: Antiangiogenic effect in […] mouse microvascular choroid explants assessed as choroid sprouting at 10^-7 M after 4 days (reference value: 53%). Type of test: functional.
The target in the next test is Platelet glycoprotein 4 (Rattus norvegicus, UniProt Q07969). Kind of test: Displacement of photoactivatable [125I]-Tyr-Bpa-Ala-Hexarelin from CD36 in Sprague-Dawley rat cardiac membranes incubated for 60 mins by densitometry. It counts as cell membranes, Membrane.
Sequence of Platelet glycoprotein 4 (Q07969 whole entry): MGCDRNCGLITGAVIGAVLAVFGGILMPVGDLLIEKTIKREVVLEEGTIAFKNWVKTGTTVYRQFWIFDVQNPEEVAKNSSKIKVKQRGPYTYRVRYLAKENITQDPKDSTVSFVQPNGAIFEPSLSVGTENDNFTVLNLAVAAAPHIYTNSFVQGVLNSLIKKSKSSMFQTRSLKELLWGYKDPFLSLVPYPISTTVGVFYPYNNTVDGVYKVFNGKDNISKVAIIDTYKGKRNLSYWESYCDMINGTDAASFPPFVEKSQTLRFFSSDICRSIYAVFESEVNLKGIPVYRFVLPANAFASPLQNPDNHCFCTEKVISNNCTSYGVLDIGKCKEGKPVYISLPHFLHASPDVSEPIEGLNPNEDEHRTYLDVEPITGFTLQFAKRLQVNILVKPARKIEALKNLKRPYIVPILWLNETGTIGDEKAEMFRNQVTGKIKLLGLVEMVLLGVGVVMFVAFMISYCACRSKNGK
Test [2] addresses Growth hormone secretagogue receptor type 1 (Homo sapiens, UniProt Q92847). Kind of test: Displacement of [125I]ghrelin expressed in LLC-PK1 cells incubated for 1 hr by gamma counting method. It counts as cell-based. In a few lines: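 Membranes from LLC-PK1 cells transiently transfected with GHS-R1a (CaPO₄; harvested 24 h later; freeze/thaw lysis, 10000g), 10 μg protein/tube. Incubated with ¹²⁵I-ghrelin (40,000 cpm) and competitor 10⁻¹² to 10⁻⁵ M, 1 h at RT, in Tris/MgCl₂/EDTA/bacitracin buffer pH 7.3. Nonspecific binding set with 10⁻⁵ M competitor. Bound separated by filtration on PEI-soaked GF/C filters, gamma counted.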

Starred links: 1 amine or outer side, 2 acyl side, 3 side chain; linkers in the order of their positions; H or OH if unused. Non-standard residues stand in square brackets, D forms with d. Residues, ends and D or L forms follow the SMILES beside them. Haic = O=C1[C@@H](N[*:1])CCc2cccc3c2N1[C@H](C(=O)[*:2])C3; dTrp(2-Me) = Cc1[nH]c2ccccc2c1C[C@@H](N)C(=O)O; azaTyr = O=C(N(Cc1ccc(O)cc1)N[*:1])[*:2]; azaPhe = O=C(N(Cc1ccccc1)N[*:1])[*:2]; azaLeu = CC(C)CN(N[*:1])C(=O)[*:2]; azaGly = NNC(=O)O

Sequence of Growth hormone secretagogue receptor type 1 (Q92847 whole entry): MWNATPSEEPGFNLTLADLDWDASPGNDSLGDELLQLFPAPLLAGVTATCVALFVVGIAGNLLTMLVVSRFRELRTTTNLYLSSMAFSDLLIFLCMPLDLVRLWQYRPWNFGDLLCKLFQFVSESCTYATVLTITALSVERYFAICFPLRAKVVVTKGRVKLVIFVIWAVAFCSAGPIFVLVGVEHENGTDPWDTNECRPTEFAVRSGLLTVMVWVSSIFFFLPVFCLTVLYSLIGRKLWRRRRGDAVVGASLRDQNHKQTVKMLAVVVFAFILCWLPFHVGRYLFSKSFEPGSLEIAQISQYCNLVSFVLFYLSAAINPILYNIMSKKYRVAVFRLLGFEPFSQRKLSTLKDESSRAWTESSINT

Regarding `C[C@H](N)C(=O)NN(Cc1ccccc1)C(=O)N[C@@H](C)C(=O)N[C@@H](Cc1c[nH]c2ccccc12)C(=O)N[C@H](Cc1ccccc1)C(=O)N[C@@H](CCCCN)C(N)=O` (H-A[azaPhe]AW[dF]K-NH2), the Activity in test [1] was found to be 28%. In addition, the figures for the IC50 (at Platelet glycoprotein 4; in test [2]) were 42.7 µM and over 10 µM, respectively.

For `Cc1[nH]c2ccccc2c1C[C@@H](NC(=O)[C@@H]1Cc2cccc3c2N1C(=O)[C@@H](N)CC3)C(=O)N[C@H](CCCCN)C(=O)N[C@@H](Cc1c[nH]c2ccccc12)C(=O)N[C@H](Cc1ccccc1)C(=O)N[C@@H](CCCCN)C(N)=O` (Haic-[dTrp(2-Me)][dK]W[dF]K-NH2), the Activity in test [1] was 3%. Moreover, the results for the half-maximal inhibitory concentration (IC50) (on Platelet glycoprotein 4; in test [2]) were 1.11 µM and 0.75 µM, respectively.

For the molecule `CC(C)CN(NC(=O)[C@@H](Cc1c[nH]c2ccccc12)NC(=O)[C@@H](N)Cc1cnc[nH]1)C(=O)N[C@@H](Cc1c[nH]c2ccccc12)C(=O)N[C@H](Cc1ccccc1)C(=O)N[C@@H](C)C(N)=O` (H-H[dW][azaLeu]W[dF]A-NH2), in test [1], the Activity is reported as 25%. Moreover, the IC50 on Platelet glycoprotein 4 turned out to be 7.59 µM.

With `C[C@H](NC(=O)[C@@H](Cc1c[nH]c2ccccc12)NC(=O)[C@@H](N)Cc1cnc[nH]1)C(=O)NN(Cc1ccc(O)cc1)C(=O)N[C@H](Cc1ccccc1)C(=O)N[C@@H](CCCCN)C(N)=O` (H-H[dW]A[azaTyr][dF]K-NH2), the Activity in test [1] was found to be 17%.

`CC(C)CN(NC(=O)[C@H](N)Cc1c[nH]c2ccccc12)C(=O)N[C@@H](Cc1c[nH]c2ccccc12)C(N)=O`: in test [1], the Activity was determined as 47%. Besides, the IC50 (on Platelet glycoprotein 4; in test [2]) was over 10 µM throughout.

Turning to `C[C@H](N)C(=O)N[C@H](Cc1c[nH]c2ccccc12)C(=O)N[C@@H](C)C(=O)NN(Cc1ccccc1)C(=O)N[C@H](Cc1ccccc1)C(=O)N[C@@H](CCCCN)C(N)=O` (H-A[dW]A[azaPhe][dF]K-NH2), the Activity in test [1] is on record as 105%. The IC50 is 7.58 µM on Platelet glycoprotein 4 and over 10 µM in test [2].

As to `C[C@H](N)C(=O)NN(Cc1ccc(O)cc1)C(=O)N[C@@H](C)C(=O)N[C@@H](Cc1c[nH]c2ccccc12)C(=O)N[C@H](Cc1ccccc1)C(=O)N[C@@H](CCCCN)C(N)=O` (H-A[azaTyr]AW[dF]K-NH2), the half-maximal inhibitory concentration (IC50) on Platelet glycoprotein 4 is 36.9 µM; in test [2], over 10 µM.

As to `C[C@H](N)C(=O)N[C@H](Cc1c[nH]c2ccccc12)C(=O)NNC(=O)N[C@@H](Cc1c[nH]c2ccccc12)C(=O)N[C@H](Cc1ccccc1)C(=O)N[C@@H](CCCCN)C(N)=O` (H-A[dW][azaGly]W[dF]K-NH2), the Activity in test [1] came out at 72%. In addition, at Platelet glycoprotein 4, the IC50 is 6.06 µM.

In the case of `C[C@H](NC(=O)[C@H](C)NC(=O)N(Cc1ccc(O)cc1)NC(=O)C(N)Cc1cnc[nH]1)C(=O)N[C@H](Cc1ccccc1)C(=O)N[C@@H](CCCCN)C(N)=O` (stereo partly specified), the IC50 (on Platelet glycoprotein 4; in test [2]) was over 10 µM in each case.
